Laboratory results from ChEMBL document CHEMBL1649125, “Efficacy of the novel diamidine compound 2,5-Bis(4-amidinophenyl)- furan-bis-O-Methlylamidoxime (Pafuramidine, DB289) against Trypanosoma brucei rhodesiense infection in vervet monkeys after oral administration” (2009).
Active and inactive are the calls of the source. No cut-off for these calls is given here.

Columns and labels:
[1] = test system: Trypanosoma brucei rhodesiense; experiment: Antitrypanosomal activity against Trypanosoma brucei rhodesiense infected in vervet monkey assessed as body weight change at 1 mg/kg, po administered on day 7 post infection for 5 days; format: functional
Method in brief: (§1)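 Body weight change is given as percent of the mean preinfection weight (n=3 per group). It was recorded at day 0 p.t., day 28 p.t. and end point. Oral gavage was once daily: 5 days from day 7 p.i., or 10 days from day 28 p.i.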

[2] = test system: Trypanosoma brucei rhodesiense; experiment: Antitrypanosomal activity against Trypanosoma brucei rhodesiense infected in vervet monkey assessed as change in packed cell volume at 3 mg/kg, po administered on day 7 post infection for 5 days measured on day 28 post treatment; format: functional
Method in brief: (§2)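 Vervet monkeys, three per group, were infected intravenously with T. b. rhodesiense KETRI 2537. From day 7 p.i., a drug suspension was given by oral gavage once daily for 5 consecutive days. Packed cell volume was expressed as % change from the group's mean preinfection value. PCV was read at day 0 p.t., day 28 p.t. and endpoint, with follow-up to 180 days p.t.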

[3] = test system: Trypanosoma brucei rhodesiense; experiment: Antitrypanosomal activity against Trypanosoma brucei rhodesiense infected in vervet monkey 463 assessed as time to detect parasitemia in wet films of blood at 1 mg/kg, po administered on day 7 post infection for 5 days by hematocrit centrifugation technique; format: functional
Method in brief: (§3)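 Parasitemia was monitored from 3 days p.i. in ear-prick or inguinal venous blood. Methods were wet-film microscopy (detection limit 10^5 trypanosomes/ml) and hematocrit centrifugation technique (detection limit 10^3 trypanosomes/ml). Drug was given once daily by oral gavage: 5 days from day 7 p.i., or 10 days from day 28 p.i.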

[4] = test system: Trypanosoma brucei rhodesiense; experiment: Antitrypanosomal activity against Trypanosoma brucei rhodesiense infected in vervet monkey 483 assessed as time to detect parasitemia at 3 mg/kg, po administered on day 7 post infection for 5 days; format: functional; method in brief: as §3
[5] = test system: Trypanosoma brucei rhodesiense; experiment: Antitrypanosomal activity against Trypanosoma brucei rhodesiense infected in vervet monkey assessed as body weight change at 10 mg/kg, po administered on day 28 post infection for 10 days measured on day 28 post treatment; format: functional; method in brief: as §1
[6] = test system: Trypanosoma brucei rhodesiense; experiment: Antitrypanosomal activity against Trypanosoma brucei rhodesiense infected in vervet monkey assessed as body weight change at 10 mg/kg, po administered on day 14 post infection for 5 days; format: functional
[7] = test system: Trypanosoma brucei rhodesiense; experiment: Antitrypanosomal activity against Trypanosoma brucei rhodesiense infected in vervet monkey assessed as body weight change at 10 mg/kg, po administered on day 14 post infection for 5 days measured on day 28 post treatment; format: functional
[8] = test system: Trypanosoma brucei rhodesiense; experiment: Antitrypanosomal activity against Trypanosoma brucei rhodesiense infected in vervet monkey 471 assessed as time to detect parasitemia at 10 mg/kg, po administered on day 14 post infection for 5 days; format: functional
[9] = test system: Trypanosoma brucei rhodesiense; experiment: Antitrypanosomal activity against Trypanosoma brucei rhodesiense infected in vervet monkey 482 assessed as time to detect CSF parasitosis at 3 mg/kg, po administered on day 7 post infection for 5 days measured after 14 to 21 days by microscopy; format: functional
Method in brief: (§4)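 Trypanosomes and white cells in free-flowing CSF were counted by hemocytometer. Negative CSF was centrifuged and re-examined. Samples still negative were inoculated at 0.2 ml intraperitoneally into two mice each. Drug was given once daily by oral gavage: 5 days from day 7 p.i., or 10 days from day 28 p.i.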

[10] = test system: Trypanosoma brucei rhodesiense; experiment: Antitrypanosomal activity against Trypanosoma brucei rhodesiense infected in vervet monkey 482 assessed as time to detect parasitemia in wet films of blood at 3 mg/kg, po administered on day 7 post infection for 5 days by hematocrit centrifugation technique; format: functional; method in brief: as §3
[11] = test system: Trypanosoma brucei rhodesiense; experiment: Antitrypanosomal activity against Trypanosoma brucei rhodesiense infected in vervet monkey 520 assessed as time to detect CSF parasitosis at 10 mg/kg, po administered on day 28 post infection for 10 days measured after 14 to 21 days by microscopy; format: functional; method in brief: as §4
[12] = test system: Trypanosoma brucei rhodesiense; experiment: Antitrypanosomal activity against Trypanosoma brucei rhodesiense infected in vervet monkey assessed as body weight change at 1 mg/kg, po administered on day 7 post infection for 5 days measured on day 28 post treatment; format: functional; conditions: in the assay text read “day 1 post treatment” for “day 28 post treatment”; method in brief: as §1
[13] = test system: Trypanosoma brucei rhodesiense; experiment: Antimicrobial activity against Trypanosoma brucei rhodesiense infected in vervet monkeys assessed as cure from infection at 10 mg/kg, po administered on day 7 post infection for 5 days; format: functional, organism-based; parameters: dose 10 mg/kg
Method in brief: (§5)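 Vervet monkeys (n=3 per group), infected with T. b. rhodesiense KETRI 2537. Dosed by oral gavage with a suspension once daily for 5 consecutive days from day 7 p.i. Cure meant no trypanosomes over 180 days p.t. in blood (wet film, HCT) or CSF (hemocytometer, centrifugation), with mouse subinoculation of negative samples.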

[14] = test system: Trypanosoma brucei rhodesiense; experiment: Antitrypanosomal activity against Trypanosoma brucei rhodesiense infected in vervet monkey assessed as change in packed cell volume at 10 mg/kg, po administered on day 7 post infection for 5 days measured on day 28 post treatment; format: functional; method in brief: as §2
[15] = test system: Trypanosoma brucei rhodesiense; experiment: Antitrypanosomal activity against Trypanosoma brucei rhodesiense infected in vervet monkey 485 assessed as time to detect parasitemia in wet films of blood at 1 mg/kg, po administered on day 7 post infection for 5 days by hematocrit centrifugation technique; format: functional; method in brief: as §3
[16] = test system: Trypanosoma brucei rhodesiense; experiment: Antitrypanosomal activity against Trypanosoma brucei rhodesiense infected in vervet monkey assessed as body weight change at 3 mg/kg, po administered on day 7 post infection for 5 days measured on day 28 post treatment; format: functional; method in brief: as §1
[17] = test system: Trypanosoma brucei rhodesiense; experiment: Antitrypanosomal activity against Trypanosoma brucei rhodesiense infected in vervet monkey assessed as change in packed cell volume at 1 mg/kg, po administered on day 7 post infection for 5 days; format: functional
Method in brief: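 Packed cell volume change is given as percent of the mean preinfection PCV in 3 monkeys. It was recorded at day 0 p.t., day 28 p.t. and end point, after 5 daily oral gavage doses starting day 7 p.i.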

[18] = test system: Trypanosoma brucei rhodesiense; experiment: Antitrypanosomal activity against Trypanosoma brucei rhodesiense infected in vervet monkey 485 assessed as time to detect CSF parasitosis at 1 mg/kg, po administered on day 7 post infection for 5 days measured after 7 to 14 days; format: functional; method in brief: as §4
[19] = test system: Trypanosoma brucei rhodesiense; experiment: Antitrypanosomal activity against Trypanosoma brucei rhodesiense infected in vervet monkey 463 assessed as time to detect CSF parasitosis at 1 mg/kg, po administered on day 7 post infection for 5 days measured after 14 to 21 days by microscopy; format: functional, organism-based; parameters: dose 1 mg/kg; method in brief: as §4
[20] = test system: Trypanosoma brucei rhodesiense; experiment: Antitrypanosomal activity against Trypanosoma brucei rhodesiense infected in vervet monkey 483 assessed as time to detect parasitemia in wet films of blood at 3 mg/kg, po administered on day 7 post infection for 5 days by hematocrit centrifugation technique; format: functional; method in brief: as §3
[21] = test system: Trypanosoma brucei rhodesiense; experiment: Antimicrobial activity against Trypanosoma brucei rhodesiense infected in vervet monkeys assessed as cure from infection at 3 mg/kg, po administered on day 7 post infection for 5 days; format: functional, organism-based; parameters: dose 3 mg/kg; method in brief: as §5
[22] = test system: Trypanosoma brucei rhodesiense; experiment: Antitrypanosomal activity against Trypanosoma brucei rhodesiense infected in vervet monkey 484 assessed as time to detect CSF parasitosis at 1 mg/kg, po administered on day 7 post infection for 5 days measured after 7 to 14 days; format: functional; method in brief: as §4
[23] = test system: Trypanosoma brucei rhodesiense; experiment: Antitrypanosomal activity against Trypanosoma brucei rhodesiense infected in vervet monkey 471 assessed as time to detect CSF parasitosis at 10 mg/kg, po administered on day 14 post infection for 5 days measured after 14 to 21 days by microscopy; format: functional, organism-based; parameters: dose 10 mg/kg
[24] = test system: Trypanosoma brucei rhodesiense; experiment: Antitrypanosomal activity against Trypanosoma brucei rhodesiense infected in vervet monkey 520 assessed as time to detect CSF parasitosis at 10 mg/kg, po administered on day 28 post infection for 10 days measured after 7 to 14 days; format: functional; method in brief: as §4
[25] = test system: Trypanosoma brucei rhodesiense; experiment: Antitrypanosomal activity against Trypanosoma brucei rhodesiense infected in vervet monkey 468 assessed as cure from infection at 10 mg/kg, po administered on day 7 post infection for 5 days; format: functional, organism-based; parameters: dose 10 mg/kg; method in brief: as §5

`CONC(=N)c1ccc(-c2ccc(-c3ccc(C(=N)NOC)cc3)o2)cc1` [PAFURAMIDINE] gave an Activity [1] of -2.2%, an Activity [2] of -2.9% and a Time [3] of 9 days. The Time [4] was 69 days, the Activity [5] was -8.1% and the Activity [6] was -4.2%. The Activity [7] was -5.2%, the Time [8] was 56 days and the Time [9] was 21 days. The Time [10] was 79 days, the Time [11] was 119 days and the Activity [12] was -2.1%. For the same compound, the Activity [13] was “Active”, the Activity [14] was -1.6% and the Time [15] was 3 days. For the same compound, the Activity [16] was -6.6%, the Activity [17] was -4.3% and the Time [18] was 14 days. The Time [19] was “inactive”, the Time [20] was 66 days and the Activity [21] was “Active”. The Time [22] was 7 days, the Time [23] was “inactive” and the Time [24] was 119 days. The Time [25] was “Active”.
